# Screening results: PubChem BioAssay, several laboratories
# PG9 binder – small molecules binding HIV-1 gp120 antibody PG9. AID 624416. 360,000 tested, 0.43% active. TR-FRET gp120-PG9 antibody binding. inhibition, % at 6.7 µM; in the data active = inhibition above about 8.5%
# NR1D1 modulator – Rev-erb alpha (human) modulation; P20393; Rev-erbα–FITC-DNA binding, fluorescence polarization, 90 min; activity, % at 10 µM; 370,000 tested, 0.79% active;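 active = activity above about 14%, limit read from the data; passing the limit was not always enough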;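 also: 0% = DMSO wells with 35 nM protein and 100% = DMSO wells with 750 nM protein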
# NR2E3 ag-1 – activates human photoreceptor nuclear receptor NR2E3 | inhibition of corepressor binding, % at 4.78 µM | Q9Y5X4 | 320,000 tested, 0.12% active | GST-NR2E3/biotin-RetCOR TR-FRET, 1536-well;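 active = percent inhibition above the cutoff of mean plus 3 SD of all tested compounds, set per screening campaign, cut at about 20% in these data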;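 also: 0% = DMSO wells and 100% = biotin wells as full block of FRET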
#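 System: GST-tagged NR2E3 plus biotinylated RetCOR corepressor; Buffer or medium: pH 7.5 Tris-based buffer; Probe or stimulus: RetCOR corepressor, biotinylated, 7 nM; Doses: compound at 4.8 µM, single dose; Schedule: 5 h incubation at 4 °C; Technique: time-resolved FRET; Evaluation: percent inhibition of TR-FRET ratio; Replication: one well per compound, singlicate testing.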
# NR2E3 ag-2 – activates human NR2E3 receptor; Q9Y5X4; CHO-S Gal4-NCOR/VP16-NR2E3 two-hybrid, luciferase; inhibition of corepressor binding, % at 3.98 µM; 360,000 tested, 0.35% active;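 active = inhibition above the mean of all tested compounds plus 3 SD, cut at about 70% in these data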;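 also: 0% = DMSO with NR2E3 transfected cells and 100% = cells lacking NR2E3 construct; higher means lower luciferase signal from less NR2E3 corepressor binding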
# NR2E3 ag confirm-1 – NR2E3 (human) agonism, confirmation. 360 tested, 39% active. shares compounds with NR2E3 ag-1. cell-free NR2E3 corepressor release, TR-FRET, 5 h. activation (reported as inhibition), % at 3.98 µM; in the data active = activation above about 20%
# PPARg-NCOR2 ag – releases PPARgamma from NCOR2 in NR2E3 counter-screen. TR-FRET PPARg-NCOR2 coregulator interaction, biochemical. shares compounds with NR2E3 ag-1. inhibition, % at 3.98 µM. 360 tested, 45% active. AID 504787; in the data active = inhibition above about 20%;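 also: 0% = DMSO vehicle and 100% = wells without protein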
# NR2E3 ag confirm-2 – NR2E3 agonism confirmed in two-hybrid assay; shares compounds with NR2E3 ag-2; CHO-S mammalian two-hybrid NR2E3-NCOR, luciferase luminescence; inhibition, % at 3.98 µM; 2,300 tested, 51% active;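 active = average inhibition above a cutoff equal to the mean inhibition of all tested compounds plus one SD, cut at about 70% in these data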;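 also: 0% = DMSO in NR2E3 cells and 100% = DMSO in cells lacking NR2E3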
# GAL4-VP16 luc – GAL4-VP16 reporter inhibition in NR2E3 agonist counterscreen; shares compounds with NR2E3 ag-2; CHO-S GAL4-VP16 luciferase reporter, luminescence; inhibition, % at 3.98 µM; 2,300 tested, 29% active; AID 624379;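 active = mean inhibition above a cutoff equal to the average over all tested compounds plus one standard deviation, cut at about 70% in these data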;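 also: luciferase from a UAS reporter driven by GAL4-VP16 transactivation; 0% = DMSO with VP16-transfected cells and 100% = DMSO with cells lacking VP16; higher means less reporter light so more repression of VP16 activity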
# PG9 bind confirm – confirmation of small molecules binding HIV-1 gp120 antibody PG9; inhibition, % at 6.7 µM; 1,500 tested, 90% active; TR-FRET PG9 antibody binding, biochemical; shares compounds with PG9 binder; AID 651571; in the data active = inhibition above about 9%
# PGV04 counter – binds control antibody PGV04 in PG9 binder counter-screen; shares compounds with PG9 binder; TR-FRET PGV04 antibody-gp120 binding, biochemical; inhibition, % at 6.7 µM; 1,500 tested, 95% active; in the data active = inhibition above about 9.5%
# NR1D1 mod conf – Rev-erb alpha (human) modulation, hit confirmation | shares compounds with NR1D1 modulator | Rev-erb alpha FITC-DNA binding, fluorescence polarization, 90 min | activation, % at 25 µM | 3,000 tested, 61% active;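 active = activation at or above a set limit, or at least 3 SD above the negative control mean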;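 also: 0% = 35 nM protein with DMSO and 100% = 750 nM protein high control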
# RORg counter – RORgamma DNA-binding activity, dose-response counter-screen. shares compounds with NR1D1 modulator. purified RORgamma protein-FITC-DNA binding, fluorescence polarization. IC50, µM. 910 tested, 8% active. AID 1259320;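 active = Compounds whose fitted half-maximal concentration for disrupting protein-DNA binding is below 10 micromolar; the record names Rev-erb in its text, so the target is in doubt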
# The depositor's hits bear a star; . = no result shown. Compounds with a hit are over-represented: about 1.4% of the library has one in this group of screens.
SMILES,PG9 binder,NR1D1 modulator,NR2E3 ag-1,NR2E3 ag-2,NR2E3 ag confirm-1,PPARg-NCOR2 ag,NR1D1 mod conf,others
COc1ccc2nc(C)cc(SCC(=O)Nc3c(C)cc(C)cc3C)c2c1,-1,412*,36*,-17,-55,-55,19*,
Cc1ccc(C(=O)Nc2nc3ccccc3c(=O)s2)cc1,73*,69*,23*,6,43*,46*,35*,PG9 bind confirm=78*;PGV04 counter=89*;RORg counter=2.1*
S=c1nc(SCc2ccccc2)[nH]c2ccccc12,7,29*,35*,68,36*,55*,10,NR2E3 ag confirm-2=18;GAL4-VP16 luc=-40
N#C/C(=N\Nc1ccc(Cl)cc1)C(=O)c1ccccc1,-1,1,3,99*,.,.,.,NR2E3 ag confirm-2=100*;GAL4-VP16 luc=91*
CCN(CC)C(=O)c1ccc2c(c1)NC(=O)C(C)(C)O2,.,-6,.,.,.,.,.,
CSc1nsc(SCC(=O)Nc2nc3ccc(C)cc3s2)n1,10*,-5,2,61,.,.,.,NR2E3 ag confirm-2=45;GAL4-VP16 luc=32;PG9 bind confirm=14*;PGV04 counter=18*
Brc1cc(Br)c2ncnc(N3CCCCC3)c2c1,38*,76*,34*,-16,34*,29*,40*,PG9 bind confirm=54*;PGV04 counter=63*;RORg counter=2.8*
Cc1sc2nc(SCC(=O)NCc3ccco3)n(Cc3ccccc3)c(=O)c2c1C,20*,37*,38*,-36,7,9,31*,PG9 bind confirm=14*;PGV04 counter=20*
Cc1cc(Nc2nc3ccccc3[nH]c2=O)n(-c2ccccc2)n1,0,-6,-1,52,.,.,.,NR2E3 ag confirm-2=40;GAL4-VP16 luc=22
CCOC(=O)N1CCN(c2ncnc3c2[nH]c2ccc(OC)cc23)CC1,-1,-2,1,10,.,.,.,
C/C=C/C(=O)N1CCc2cc(S(=O)(=O)N(C)Cc3ccco3)ccc21,.,0,.,.,.,.,.,
S=c1[nH]nc(-c2cc(-c3ccsc3)n[nH]2)n1-c1cccc2ccccc12,2,-3,2,49,.,.,.,NR2E3 ag confirm-2=18;GAL4-VP16 luc=-17
COc1ccc(-n2c(SCC(=O)Nc3ccc(Oc4ccccc4)cc3)nnc2-c2ccccc2)cc1,.,1,.,.,.,.,.,
O=C(CSc1nc2ccc(Cl)cc2[nH]1)c1c[nH]c2ccccc12,-2,1,1,-25,.,.,.,
Clc1ccccc1Nc1nc(NCc2ccccc2)nc2ccsc12,18*,21*,.,63,.,.,5,NR2E3 ag confirm-2=50;GAL4-VP16 luc=55;PG9 bind confirm=27*;PGV04 counter=36*
Cc1cccc(C)c1NC(=O)COc1ccccc1C(=O)Nc1ccc(Br)cn1,62*,118*,44*,-30,42*,49*,92*,PG9 bind confirm=61*;PGV04 counter=83*;RORg counter=>40
O=C(CSc1ncnc2c1oc1ccccc12)Nc1ccccc1C(F)(F)F,66*,348*,44*,8,70*,74*,341*,PG9 bind confirm=27*;PGV04 counter=75*
CC(=O)N1CCCc2cc(S(=O)(=O)N3CCCC(C(=O)N4CCN(c5cc(C)ccc5C)CC4)C3)ccc21 (stereo not drawn),-1,17*,-4,98*,.,.,18*,NR2E3 ag confirm-2=91*;GAL4-VP16 luc=79*
COCc1cc(C)n(CC(=O)Nc2ccccc2OC)c(=O)c1C#N,-2,2,-1,-16,.,.,.,
O=C(CCCn1c(=S)[nH]c2cc3c(cc2c1=O)OCO3)NCc1cccc(Cl)c1,17*,48*,28*,0,18,22*,30*,PG9 bind confirm=13*;PGV04 counter=23*;RORg counter=>40
O=C(CSc1nc(Cc2ccccc2)nc2ccccc12)Nc1ccc2c(c1)OCCO2,8,33*,28*,18,-4,17,27*,
CN(CC(=O)Nc1cccc(F)c1)C(=O)c1cccc(S(=O)(=O)N2CCN(c3ccc(F)cc3)CC2)c1,-1,-3,.,50,.,.,.,NR2E3 ag confirm-2=46;GAL4-VP16 luc=26
COc1cccc(NC(=O)n2ccc3ccc(-c4ccc5ccn(C(=O)Nc6cccc(OC)c6)c5c4)cc32)c1,.,5,.,.,.,.,.,
COC(=O)[C@@]12CCCCC3=C1N(CCC3)C(=O)[C@H]2CC(=O)N1CCSCC1,.,-1,.,.,.,.,.,
CCn1nccc1NC(=O)c1csc([C@@H]2C[C@H](O)[C@@H](CO)O2)n1,-1,-2,.,-8,.,.,.,
SMILES,PG9 binder,NR1D1 modulator,NR2E3 ag-1,NR2E3 ag-2,NR2E3 ag confirm-1,PPARg-NCOR2 ag,NR1D1 mod conf,others
Cc1ccc(-c2cc(C(=O)NN=C/C=C/c3ccco3)[nH]n2)cc1C,.,-4,.,.,.,.,.,
CCCc1c(C(=O)N/N=C/c2ccc(C)o2)nnn1-c1nonc1N,2,-4,.,-19,.,.,.,
Nc1nc(=S)c2ncn(C3OC(CO)C(O)C3O)c2[nH]1 (stereo not drawn),0,-22,4,57,.,.,.,NR2E3 ag confirm-2=37;GAL4-VP16 luc=5
CCc1cc2cc3c(cc2nc1SCC(=O)Nc1cc(C)on1)OCO3,21*,211*,23*,-14,51*,62*,158*,PG9 bind confirm=46*;PGV04 counter=66*;RORg counter=>40
Cc1ccc(-c2nc(NC(=O)CSc3nnnn3-c3ccccc3)ns2)cc1,13*,18*,4,73*,.,.,10,NR2E3 ag confirm-2=100*;GAL4-VP16 luc=29;PG9 bind confirm=4;PGV04 counter=6
CCCCCn1c(SCC#N)nc2cc(C(=O)NCC3CCCO3)ccc2c1=O (stereo not drawn),68*,71*,22*,4,1,6,38*,
